Results: ChEMBL document CHEMBL1125392, “Antitumor agents. 124. New 4 beta-substituted aniline derivatives of 6,7-O,O-demethylene-4'-O-demethylpodophyllotoxin and related compounds as potent inhibitors of human DNA topoisomerase II” (J Med Chem, 1992)

Experiments:
[1] = Concentration required for 50% reduction in KB cell number after 3-day incubation; assay type: functional, cell-based, Homo sapiens
Nucleic Acid = test: Effect on cellular protein DNA complex formation(%) at 10 uM in comparison with etoposide; assay type: functional
[2] = target: DNA topoisomerase II (Homo sapiens) (UniProt P11388+Q02880); test: Inhibition of human DNA Topoisomerase II; assay type: protein assay
Method in brief: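 Human DNA topoisomerase II catalytic inhibition was tested at five concentrations (10, 20, 25, 50 and 100 μM). ID50 was set from the degree of inhibition observed across these concentrations.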

Compound | IC50 [1] [µM] | ID50 [2] [µM] | Complex formation (Nucleic Acid) [%]
COc1cc([C@@H]2c3cc4c(cc3[C@@H](O[C@@H]3O[C@@H]5CO[C@@H](C)O[C@H]5[C@H](O)[C@H]3O)[C@H]3COC(=O)[C@H]23)OCO4)cc(OC)c1O [ETOPOSIDE] | 0.2 | – | 100
COc1cc([C@@H]2c3cc4c(cc3[C@@H](Nc3ccc(F)cc3)[C@H]3COC(=O)[C@H]23)OCO4)cc(OC)c1O | 0.24 | – | 213
COc1cc([C@@H]2c3cc(O)c(O)cc3[C@@H](Nc3ccccc3)[C@H]3COC(=O)[C@H]23)cc(OC)c1O | > 2.2 | 25 | 84
COc1cc([C@@H]2c3cc(O)c(O)cc3[C@@H](Nc3ccc([N+](=O)[O-])cc3)[C@H]3COC(=O)[C@H]23)cc(OC)c1O | 1.5 | 20 | 99
COc1cc([C@@H]2c3cc(O)c(O)cc3[C@@H](Nc3ccccc3)[C@H]3COC(=O)[C@H]23)cc(OC)c1OC | > 2.1 | 50 | 9
COc1cc([C@@H]2c3cc(O)c(O)cc3[C@@H](Nc3cccc(O)c3)[C@H]3COC(=O)[C@H]23)cc(OC)c1O | > 2.1 | 20 | 18
COc1cc([C@@H]2c3cc(O)c(O)cc3[C@@H](Nc3ccc(F)cc3)[C@H]3COC(=O)[C@H]23)cc(OC)c1O | > 2.1 | 25 | 52
COc1cc2c(cc1OC)[C@@H](Nc1ccc(F)cc1)[C@H]1COC(=O)[C@@H]1[C@@H]2c1cc(OC)c(O)c(OC)c1 | 0.78 | 50 | 108
COc1cc([C@@H]2c3cc(O)c(O)cc3[C@@H](Nc3ccc(F)cc3)[C@H]3COC(=O)[C@H]23)cc(OC)c1OC | > 2 | 50 | 11
CCOC(=O)c1ccc(N[C@@H]2c3cc4c(cc3[C@@H](c3cc(OC)c(O)c(OC)c3)[C@H]3C(=O)OC[C@@H]32)OCO4)cc1 | 0.84 | – | 207
COc1cc([C@@H]2c3cc4c(cc3[C@@H](Nc3ccc([N+](=O)[O-])cc3)[C@H]3COC(=O)[C@H]23)OCO4)cc(OC)c1O | 0.49 | – | 323
COc1cc([C@@H]2c3cc4c(cc3[C@@H](Nc3ccc(C#N)cc3)[C@H]3COC(=O)[C@H]23)OCO4)cc(OC)c1O | 0.64 | – | 211

More lines, main results first:

IC50 [1] [µM] | ID50 [2] [µM] | Compound | Complex formation (Nucleic Acid) [%]
> 2 | > 100 | COc1cc([C@@H]2c3cc(O)c(O)cc3[C@@H](Nc3ccc(C#N)cc3)[C@H]3COC(=O)[C@H]23)cc(OC)c1OC | 33
7.6 | > 100 | COc1cc2c(cc1OC)[C@@H](Nc1ccc(F)cc1)[C@H]1COC(=O)[C@@H]1[C@@H]2c1cc(OC)c(OC)c(OC)c1 | 8
5.5 | > 100 | CCOC(=O)c1ccc(N[C@@H]2c3cc(OC)c(OC)cc3[C@@H](c3cc(OC)c(OC)c(OC)c3)[C@H]3C(=O)OC[C@@H]32)cc1 | 9
> 1.8 | 100 | CCOC(=O)c1ccc(N[C@@H]2c3cc(O)c(O)cc3[C@@H](c3cc(OC)c(OC)c(OC)c3)[C@H]3C(=O)OC[C@@H]32)cc1 | 22
> 1.9 | > 100 | COc1cc([C@@H]2c3cc(O)c(O)cc3[C@@H](Nc3ccc([N+](=O)[O-])cc3)[C@H]3COC(=O)[C@H]23)cc(OC)c1OC | 23
7.3 | > 100 | COc1cc2c(cc1OC)[C@@H](Nc1ccc([N+](=O)[O-])cc1)[C@H]1COC(=O)[C@@H]1[C@@H]2c1cc(OC)c(OC)c(OC)c1 | 8
< 0.77 | 50 | COc1cc2c(cc1OC)[C@@H](Nc1ccc(C#N)cc1)[C@H]1COC(=O)[C@@H]1[C@@H]2c1cc(OC)c(O)c(OC)c1 | 125
2 | 20 | COc1cc([C@@H]2c3cc(O)c(O)cc3[C@@H](Nc3ccc(C#N)cc3)[C@H]3COC(=O)[C@H]23)cc(OC)c1O | 62
> 2 | 50 | COc1cc([C@@H]2c3cc(O)c(O)cc3[C@@H](Nc3cccc(O)c3)[C@H]3COC(=O)[C@H]23)cc(OC)c1OC | 4
5.8 | > 100 | COc1cc2c(cc1OC)[C@@H](Nc1ccc(C#N)cc1)[C@H]1COC(=O)[C@@H]1[C@@H]2c1cc(OC)c(OC)c(OC)c1 | 12
< 0.7 | 100 | CCOC(=O)c1ccc(N[C@@H]2c3cc(OC)c(OC)cc3[C@@H](c3cc(OC)c(O)c(OC)c3)[C@H]3C(=O)OC[C@@H]32)cc1 | 127
1.46 | 20 | CCOC(=O)c1ccc(N[C@@H]2c3cc(O)c(O)cc3[C@@H](c3cc(OC)c(O)c(OC)c3)[C@H]3C(=O)OC[C@@H]32)cc1 | 138
1.3 | 100 | COc1cc2c(cc1OC)[C@@H](Nc1ccc([N+](=O)[O-])cc1)[C@H]1COC(=O)[C@@H]1[C@@H]2c1cc(OC)c(O)c(OC)c1 | 75
